Source: PubChem
Tb hexokinase: blocks Trypanosoma brucei hexokinase 1 activity | recombinant TbHK1, G6PDH-coupled NADH A340 | inhibition, % at 10 µM | 220,000 compounds, 0.11% hits;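 active = inhibition of 50% or more in the single-dose primary screen; inactive = inhibition below 50%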
m-calpain inh: calpain II (pig) inhibition; 220,000 compounds, 0.37% hits; inhibition, % at 16 µM; purified calpain II, fluorogenic peptide substrate, 30 min;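 active = inhibition above about 50%, limit read from the data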
NPY Y1 blocker: antagonists of human neuropeptide Y receptor Y1. P25929. HEK293-CNG Y1 cells, membrane potential fluorescence; NPY at EC95, then isoproterenol. inhibition, % at 3.6 µM. 200,000 compounds, 1% hits. AID 1040;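 active = inhibition above the campaign mean inhibition of all tested compounds plus 3 SD, cut at about 20% in these data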;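 also: 0% = DMSO wells given NPY plus isoproterenol and 100% = isoproterenol alone without NPY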
Target sequence (P25929 whole entry, looked up): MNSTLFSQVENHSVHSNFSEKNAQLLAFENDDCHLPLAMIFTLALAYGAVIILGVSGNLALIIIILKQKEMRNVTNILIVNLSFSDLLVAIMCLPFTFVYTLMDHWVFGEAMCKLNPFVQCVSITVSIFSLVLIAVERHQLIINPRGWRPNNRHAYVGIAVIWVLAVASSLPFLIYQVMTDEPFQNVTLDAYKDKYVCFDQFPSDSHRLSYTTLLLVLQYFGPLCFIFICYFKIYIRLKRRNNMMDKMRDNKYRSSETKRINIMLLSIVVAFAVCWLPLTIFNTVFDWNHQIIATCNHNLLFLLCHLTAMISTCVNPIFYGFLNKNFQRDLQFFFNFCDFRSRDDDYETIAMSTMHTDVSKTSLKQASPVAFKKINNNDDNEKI
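Test system: HEK293 cells co-expressing NPY Y1 receptor and cyclic-nucleotide gated channel; Also added: NPY (25 nM), isoproterenol (1 µM), Ro 20-1724 (25 µM); Compound dosing: one concentration, 3.6 µM, in 0.4% DMSO; Timing: dye 3 h, compound 60 min room temperature, stimulation 45 min; Technique: Membrane-potential fluorescent dye readout.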
NPY-Y1 PAM-ag: potentiates or activates human NPY-Y1 receptor; NPY-Y1 expressing cells, potentiator/agonist activation; P25929; AID 1304; activation, % at 3.6 µM; 220,000 compounds, 0.37% hits; in the data active = activation above about 33%, passing the limit was not always enough;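 also: cells stimulated with NPY at EC10 then isoproterenol at EC100; 0% = low agonist plus stimulus and 100% = saturating agonist plus stimulus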
NPY-Y2 PAM-ag: human NPY-Y2 potentiation or agonism, primary screen. AID 1359. 220,000 compounds, 0.45% hits. cells expressing NPY-Y2, potentiator/agonist read-out. activation, % at 3.6 µM; in the data active = activation above about 27%;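 also: cells stimulated with NPY near EC25 plus isoproterenol at EC100; 0% = vehicle plus submaximal agonist and 100% = vehicle plus saturating agonist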
NPY-Y2 antag: NPY-Y2 (human) receptor antagonism | 140,000 compounds, 0.99% hits | AID 793 | inhibition, % at 2.7 µM | P49146 | NPY-Y2 expressing cells, antagonist mode; in the data active = inhibition above about 17%;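 also: 0% = vehicle with agonist challenge and 100% = reference antagonist with challenge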
NPY1 antag ctr: antagonizes human NPY-Y1, counter-screen to NPY-Y2 antagonists; inhibition, % at 3.6 µM; 710 compounds, 19% hits; shares compounds with NPY-Y2 antag; cell-based NPY-Y1 antagonism counterscreen; in the data active = inhibition above about 20%;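 also: cells challenged with NPY then isoproterenol with cAMP sensed through a CNG channel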
NPY-Y2 ant conf: human NPY-Y2 antagonism, confirmation | HEK293 NPY-Y2 CNG channel, membrane potential fluorescence | inhibition, % at 2.8 µM | AID 1257 | shares compounds with NPY-Y2 antag | 710 compounds, 32% hits;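 active = mean inhibition of triplicate wells above the hit cutoff set in the primary screen, cut at about 17% in these data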;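 also: 0% = DMSO with NPY challenge and 100% = BIIE0246 high control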
Starred values were filed as active, the others as inactive. A selection: hits, their analogues and other compounds. The true share with any hit is near 2.3%.

Results for Cc1ccc(C(=O)NCCc2ccccn2)cc1S(=O)(=O)N1CCOCC1 ?
Tb hexokinase: 3; m-calpain inh: -14; NPY-Y1 PAM-ag: 16; NPY-Y2 PAM-ag: 1

Results for COCc1cc(C)nc(N/N=C/c2ccc(Cl)c(Cl)c2)c1C#N ?
Tb hexokinase: 20; m-calpain inh: 44; NPY Y1 blocker: 2; NPY-Y1 PAM-ag: -3; NPY-Y2 PAM-ag: 5; NPY-Y2 antag: 2

What do the screens show for `COc1ccc(C2Nc3ccccc3C(=O)N2c2ccc(C)cc2)cc1Cn1cc([N+](=O)[O-])cn1` (configuration not stated)?
Tb hexokinase: -1; m-calpain inh: -74; NPY Y1 blocker: 8; NPY-Y1 PAM-ag: -27; NPY-Y2 PAM-ag: -40; NPY-Y2 antag: 19*; NPY1 antag ctr: 27*; NPY-Y2 ant conf: 63*

Results for Cc1ccccc1NC1=C/C(=N\S(=O)(=O)c2cccs2)c2ccccc2C1=O ?
Tb hexokinase: -7; m-calpain inh: -3; NPY Y1 blocker: -13; NPY-Y1 PAM-ag: 42; NPY-Y2 PAM-ag: 9; NPY-Y2 antag: -6

What do the screens show for `OC12CCCCC1C(c1ccc3c(c1)OCO3)N(Cc1ccccc1F)CC2` (configuration not stated)?
Tb hexokinase: 16; m-calpain inh: -1; NPY Y1 blocker: 4; NPY-Y1 PAM-ag: -35; NPY-Y2 PAM-ag: -7; NPY-Y2 antag: 18*; NPY1 antag ctr: 17; NPY-Y2 ant conf: 9

Results for CCCc1nc(SCc2ccc(Cl)cc2Cl)n[nH]1 ?
Tb hexokinase: -4; m-calpain inh: -2; NPY Y1 blocker: 2; NPY-Y1 PAM-ag: -32; NPY-Y2 PAM-ag: -4; NPY-Y2 antag: 18*; NPY1 antag ctr: 3; NPY-Y2 ant conf: 7

How did O=C(Nc1cccc(N=Cc2cc(Br)cc(Br)c2O)c1)c1ccco1 do in these assays?
Tb hexokinase: -3; m-calpain inh: -22; NPY Y1 blocker: -1; NPY-Y1 PAM-ag: -14; NPY-Y2 PAM-ag: -8; NPY-Y2 antag: 17*; NPY1 antag ctr: 17; NPY-Y2 ant conf: 25*

Results for CC1CCN(c2nc3c(c(=O)[nH]c(=O)n3C)n2CC(C)CSc2nnnn2-c2ccccc2)CC1 (configuration not stated) ?
Tb hexokinase: -7; m-calpain inh: 3; NPY Y1 blocker: -1; NPY-Y1 PAM-ag: 7; NPY-Y2 PAM-ag: 3; NPY-Y2 antag: 0

Results for O=C(CC1NCCNC1=O)NC1Cc2ccccc2C1 (configuration not stated) ?
Tb hexokinase: 7; m-calpain inh: 4; NPY-Y1 PAM-ag: -14; NPY-Y2 PAM-ag: -26

How did COC(=O)CSc1nc2sc3c(c2c(=O)[nH]1)CCC3 do in these assays?
Tb hexokinase: -5; m-calpain inh: 1; NPY-Y1 PAM-ag: 20; NPY-Y2 PAM-ag: -21

Results for C[C@H](NC(=O)c1[nH]cnc1C(=O)Nc1ccc(CNC(=O)OC(C)(C)C)cc1)C(=O)OC(C)(C)C ?
Tb hexokinase: -16; m-calpain inh: -13

Results for CC(C)c1ccc(NC(=O)c2snc3ccc(Cl)cc23)cc1 ?
Tb hexokinase: 3; m-calpain inh: -14; NPY Y1 blocker: 6; NPY-Y1 PAM-ag: -3; NPY-Y2 PAM-ag: -4; NPY-Y2 antag: 26*; NPY1 antag ctr: 9; NPY-Y2 ant conf: 10

How did CC(C)NC(=O)CSc1nncn1-c1ccccc1 do in these assays?
Tb hexokinase: -2; m-calpain inh: -18; NPY Y1 blocker: 1; NPY-Y1 PAM-ag: 5; NPY-Y2 PAM-ag: 3; NPY-Y2 antag: 18*; NPY1 antag ctr: 0; NPY-Y2 ant conf: 1

Results for Cc1ccc2nc(NC(=O)Cc3cccs3)sc2c1 ?
Tb hexokinase: -6; m-calpain inh: 9; NPY Y1 blocker: -11; NPY-Y1 PAM-ag: 32; NPY-Y2 PAM-ag: 21; NPY-Y2 antag: -4

What do the screens show for `O=C(Cn1nc(-c2ccccc2)nc1-c1ccccc1)OC1CCCCC1`?
Tb hexokinase: 4; m-calpain inh: 5; NPY Y1 blocker: 8; NPY-Y1 PAM-ag: -25; NPY-Y2 PAM-ag: -21; NPY-Y2 antag: 19*; NPY1 antag ctr: 8; NPY-Y2 ant conf: 6

What do the screens show for `O=C(COC(=O)/C=C/c1ccc(F)cc1)Nc1ccccc1-c1ccccc1`?
Tb hexokinase: -9; m-calpain inh: 2; NPY Y1 blocker: 3; NPY-Y1 PAM-ag: -19; NPY-Y2 PAM-ag: -3; NPY-Y2 antag: 18*; NPY1 antag ctr: 12; NPY-Y2 ant conf: 14

Results for C/C(=N\NC(=S)NCCc1ccccc1)c1ccc(C)cc1 ?
Tb hexokinase: 7; m-calpain inh: 10; NPY Y1 blocker: 10; NPY-Y1 PAM-ag: -27; NPY-Y2 PAM-ag: -20; NPY-Y2 antag: 17*; NPY1 antag ctr: 15; NPY-Y2 ant conf: 15

How did Cc1ccc(C(=O)NC2CC3CCCC(C2)N3C(=O)NC2CCCCC2)cc1 (configuration not stated) do in these assays?
Tb hexokinase: -3; m-calpain inh: -8; NPY Y1 blocker: 0; NPY-Y1 PAM-ag: 6; NPY-Y2 PAM-ag: 2; NPY-Y2 antag: -2

How did COC(=O)c1cc(-c2ccc(OC)c(OC)c2)on1 do in these assays?
Tb hexokinase: 0; m-calpain inh: 17; NPY Y1 blocker: 12; NPY-Y1 PAM-ag: -36; NPY-Y2 PAM-ag: -23; NPY-Y2 antag: 28*; NPY1 antag ctr: 28*; NPY-Y2 ant conf: 50*

What do the screens show for `c1ccc(-c2csc3ncnc(NCCCN4CCOCC4)c23)cc1`?
Tb hexokinase: 3; m-calpain inh: 11; NPY Y1 blocker: 9; NPY-Y1 PAM-ag: -9; NPY-Y2 PAM-ag: -1; NPY-Y2 antag: 1

How did COc1ccc(-c2noc(-c3ccccc3-c3ccccc3)n2)cc1OC do in these assays?
Tb hexokinase: 6; m-calpain inh: -23; NPY Y1 blocker: 12; NPY-Y1 PAM-ag: -61; NPY-Y2 PAM-ag: -25; NPY-Y2 antag: 18*; NPY1 antag ctr: 6; NPY-Y2 ant conf: 15

Results for CCN1CCN(C(=O)C(N)Cc2ccccc2)CC1 (configuration not stated) ?
Tb hexokinase: -3; m-calpain inh: -8; NPY Y1 blocker: -2; NPY-Y1 PAM-ag: -2; NPY-Y2 PAM-ag: -12

What do the screens show for `COc1cc2c(cc1NC(=O)C(c1ccccc1)c1ccccc1)CCCC2`?
Tb hexokinase: 0; m-calpain inh: 42; NPY Y1 blocker: 10; NPY-Y1 PAM-ag: 12; NPY-Y2 PAM-ag: -12; NPY-Y2 antag: 20*; NPY1 antag ctr: 18; NPY-Y2 ant conf: 14
